{"data": "Measured values from different studies", "F11": "Coagulation factor XI (F11, Homo sapiens, UniProt P03951)", "PDE1C": "Dual specificity calcium/calmodulin-dependent 3',5'-cyclic nucleotide phosphodiesterase 1C (PDE1C, Homo sapiens, UniProt Q14123)", "HDAC5": "Histone deacetylase 5 (HDAC5, Homo sapiens, UniProt Q9UQL6)", "A disintegrin and metalloproteinase with thrombospondin motifs 7": "A disintegrin and metalloproteinase with thrombospondin motifs 7 (Homo sapiens, UniProt Q9UKP4)", "note": "pIC50: −log10 of the molar value."}
{"SMILES": "CCCC(=O)NCCCN1CCc2c([nH]c3ccc(Cl)cc23)C1", "target": "Sodium-dependent dopamine transporter (SLC6A3, Homo sapiens, UniProt Q01959, F155Y)", "observed": "transporter uptake", "mode": "inhibitor", "pIC50": 4.74}
{"SMILES": "O=c1oc(-c2cccnc2)nc2ccccc12", "target": "F11", "observed": "enzyme activity", "mode": "inhibitor", "method": "absorbance", "pH": "pH 7.4", "pIC50": "< 4.30"}
{"SMILES": "Cc1cc2c(c(=O)[nH]1)C(=O)O/C2=C\\c1ccc(F)cc1OC(C)C", "target": "PDE1C", "observed": "enzyme activity", "mode": "inhibitor", "method": "radiometric", "pIC50": 6.15}
{"SMILES": "O=C(NO)c1cncc(OS(=O)(=O)Oc2ccc3ccccc3c2)c1", "target": "HDAC5", "observed": "enzyme activity", "mode": "inhibitor", "method": "fluorescence", "pIC50": 5.09}
{"SMILES": "Cn1nccc1[C@]1(CNC(=O)c2ccc(C(F)(F)F)c(F)c2-c2ccc(C(F)(F)F)cc2)NC(=O)NC1=O", "target": "A disintegrin and metalloproteinase with thrombospondin motifs 7", "observed": "enzyme activity", "mode": "inhibitor", "method": "FRET", "pIC50": 8.02}
{"SMILES": "Cc1cc2c(c(=O)[nH]1)C(=O)O/C2=C\\c1ccccc1OCC1CC1", "target": "PDE1C", "observed": "enzyme activity", "mode": "inhibitor", "method": "radiometric", "pIC50": 6.72}
{"SMILES": "Cn1nccc1[C@]1(CNC(=O)c2ccccc2-c2ccc(C(F)(F)F)cc2)NC(=O)NC1=O", "target": "A disintegrin and metalloproteinase with thrombospondin motifs 7", "observed": "enzyme activity", "mode": "inhibitor", "method": "FRET", "pIC50": 7.92}
{"SMILES": "O=c1oc(-c2ccco2)nc2ccccc12", "target": "F11", "observed": "enzyme activity", "mode": "inhibitor", "method": "absorbance", "pH": "pH 7.4", "pIC50": "< 4.30"}
{"SMILES": "O=C1NC(=O)[C@](CNC(=O)c2cnn(-c3ccc(F)cc3)n2)(C2CC2)N1", "target": "A disintegrin and metalloproteinase with thrombospondin motifs 7", "observed": "enzyme activity", "mode": "inhibitor", "method": "FRET", "pIC50": 7.59}
{"SMILES": "COc1ccc(C[C@H]2COC(=O)[C@@H]2Cc2ccc(OCC(=O)Nc3ccc(C(=O)Nc4ccccc4N)cc3)c(OC)c2)cc1OC", "target": "HDAC5", "observed": "enzyme activity", "mode": "inhibitor", "pIC50": "< 5.00"}
{"SMILES": "O=C(NO)c1cncc(OS(=O)(=O)Oc2ccc(-n3ccnc3)cc2)c1", "target": "HDAC5", "observed": "enzyme activity", "mode": "inhibitor", "method": "fluorescence", "pIC50": 5.45}
{"SMILES": "Cc1cc2c(c(=O)[nH]1)C(=O)O/C2=C\\c1cc(F)ccc1OCCN1CCOCC1", "target": "PDE1C", "observed": "enzyme activity", "mode": "inhibitor", "method": "radiometric", "pIC50": 7.51}
{"SMILES": "Cn1nccc1[C@]1(CNC(=O)c2ccc(Cl)c(F)c2-c2ccc(C(F)(F)F)cc2)NC(=O)NC1=O", "target": "A disintegrin and metalloproteinase with thrombospondin motifs 7", "observed": "enzyme activity", "mode": "inhibitor", "method": "FRET", "pIC50": 8.49}
{"SMILES": "CCOc1ccccc1/C=C1\\OC(=O)c2c1cc(C)[nH]c2=O", "target": "PDE1C", "observed": "enzyme activity", "mode": "inhibitor", "method": "radiometric", "pIC50": 6.83}
{"SMILES": "O=C(/C=C/c1ccc(O)c2oc(-c3ccc(O)c(O)c3)cc12)O[C@H](Cc1ccc(O)c(O)c1)C(=O)O", "target": "YTH domain-containing family protein 2 (YTHDF2, Homo sapiens, UniProt Q9Y5A9)", "observed": "ligand displacement", "method": "FP", "pIC50": 5.22}
